# Assay results of several laboratories.
# Target: Mitogen-activated protein kinase kinase kinase 14 (MAP3K14, Homo sapiens, UniProt Q99558)
SMILES,assay,conditions,measurement,value
CC(C)(C)c1cc(C=C(C#N)C#N)cc(Br)c1O,"enzyme activity, inhibitor",0.5 µM,remaining activity,97.3%
Cn1cncc1[C@](O)(COc1ccc(C#N)cc1-c1ccc(OC(F)(F)F)cc1)c1ccc(C#N)cc1,"cell-free assay, competition with immobilised ligand",1 µM,remaining binding,88%
Cn1cc(-c2cccc(N3CCc4c(sc5c4CC(C)(C)C5)C3=O)c2CO)cc(Nc2ccncn2)c1=O,"enzyme activity, inhibitor",1 µM,inhibition,-3%
Nc1ncc(-c2nc(N3CCOCC3)nc(N3CCOCC3)n2)c(C(F)F)n1,"binding, competition with immobilised ligand",10 µM,remaining binding,70%
COc1ncccc1-c1cnn2ccc(N3CCN(C(=O)OC(C)C)CC3)nc12,"binding, competition with immobilised ligand",1 µM,remaining binding,100%
N#CC1(c2ccccn2)CCN(Cc2cc(C(=O)O)c(=O)n3ccccc23)CC1,"cell-free assay, competition with immobilised ligand",1 µM,remaining binding,73%
O=c1[nH]c2ccccc2n1C1CCN(Cc2ccc(-c3[nH]c4cc5ncnc5cc4nc3-c3ccccc3)cc2)CC1,cell-free assay,0.5 µM,remaining signal,96.8%
Cn1cc(-c2cc(F)cc(N3CCn4c(cc5c4CCCC5)C3=O)c2CO)cc(Nc2ccc(N3CCN(C4COC4)CC3)cn2)c1=O,"enzyme activity, inhibitor",0.1 µM,inhibition,6%
